The record followed here is the array DNA melting data of Ke et al. (doi:10.1101/2024.01.08.574731).

A short description of data set [1]: folding enthalpy; higher = less favourable; fluorescence melt of hairpins on a sequencing array, two-state fit. The note with it: sodium 0.088 M. The method in brief:
(§1)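 Hairpins were imaged by Cy3 fluorescence on a sequenced MiSeq flow cell with annealed Cy3 and quencher oligos, in 50 mM Na-HEPES pH 8.0, 25 mM NaCl, in 2.5 °C steps up to 60 °C. Bootstrapped two-state fits of normalised signals gave melting temperature and folding enthalpy. Four replicates were combined by inverse variance, and fitted temperatures were raised by 9.35 °C to match UV melts.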

A short description of data set [2]: melting temperature; fluorescence melt of hairpins on a sequencing array, two-state fit, raised by 9.35 °C to match UV melts. The following applies: sodium 0.088 M. The method, boiled down: as §1

Take GCGAGTTCTCGC ((((....)))): the folding enthalpy in data set [1] was -25.6 kcal/mol. Further, the Tm in data set [2] turned out to be 56.2 °C.

Regarding GTATCCGGAAACGGATAC (((((((....))))))), the folding enthalpy in data set [1] is -36.6 kcal/mol. In data set [2], the Tm came out at 63.7 °C.

GTGGTTGGAAACGACCAC (((((.(....).))))): the folding enthalpy in data set [1] was -41 kcal/mol. Further, the Tm in data set [2] came to 54.7 °C.

Turning to GCTGACGGAAACACCAGC ((((..(....)..)))), in data set [1], the folding enthalpy was -13.1 kcal/mol. The Tm in data set [2] came out at 33.3 °C.

For GCTCTCACGAAAGTGAGC (((..(((....)))))), in data set [1], the folding enthalpy is -7.6 kcal/mol. For the same sequence, the Tm in data set [2] stood at 35.8 °C.

Turning to GTTGCCACGAAAGTGAAC (((..(((....)))))), the folding enthalpy in data set [1] was -11.8 kcal/mol. The Tm in data set [2] is 30.6 °C.

As for GGTCCAGGAAACCAGACC ((((..(....)..)))), in data set [1], the folding enthalpy is -23.1 kcal/mol. Further, the Tm in data set [2] worked out at 34.5 °C.

For GGCTCCGAAAGGAGCGCC ((((((....)))..))), the folding enthalpy in data set [1] was -6.52 kcal/mol. Also, in data set [2], the Tm turned out to be 68.6 °C.

GATCTGTCGCCAGATC ((((((....)))))): the folding enthalpy in data set [1] was -37.6 kcal/mol. For the same sequence, the Tm in data set [2] was determined as 50.1 °C.

Turning to CGAGCGGAAACGCATTCG ((((((....)))..))), in data set [1], the folding enthalpy was -14.8 kcal/mol. Also, the Tm in data set [2] stood at 33.1 °C.

On to GATCGTAACACGATC ((((((...)))))), for which, in data set [1], the folding enthalpy was -37.4 kcal/mol. Besides, the Tm in data set [2] is 57.5 °C.

As to GAGCAGGGAAACCTACTC (((.(((....))).))), the folding enthalpy in data set [1] is -22.1 kcal/mol. For the same sequence, the Tm in data set [2] came out at 39.5 °C.

As for GTCACTCCGAAAGGAGAC (((..(((....)))))), the folding enthalpy in data set [1] is -8.95 kcal/mol. The Tm in data set [2] is 31.6 °C.

As to AGTGAGAAATCACT (((((....))))), the folding enthalpy in data set [1] was -15.7 kcal/mol. Besides, the Tm in data set [2] came to 38.5 °C.

In the case of GTGACTGGAAACAGTCGC (.(((((....))))).), in data set [1], the folding enthalpy is -30.6 kcal/mol. Besides, the Tm in data set [2] was 56.2 °C.

On to GCCGTGGGAAACCATGGC (((.(((....))).))), for which the folding enthalpy in data set [1] is -43.5 kcal/mol. Also, in data set [2], the Tm was 59.4 °C.

As to TAGCTGAAAAGCTA (((((....))))), the folding enthalpy in data set [1] is -14.6 kcal/mol. The Tm in data set [2] came to 46.9 °C.

Consider GCGACTCATCGC ((((....)))), for which, in data set [1], the folding enthalpy was -24.5 kcal/mol. Moreover, the Tm in data set [2] stood at 49 °C.

For the sequence GCCCACGAAAGTGGTGGC ((((((....)))..))), the folding enthalpy in data set [1] is -13.8 kcal/mol. Moreover, in data set [2], the Tm stood at 55.4 °C.

Take GATCTCGGCGAGATC ((((((...)))))): the folding enthalpy in data set [1] was -35.8 kcal/mol. In addition, the Tm in data set [2] turned out to be 59.6 °C.

For the sequence GTTTACGAAAGTAGAAC ((((((....))).))), in data set [1], the folding enthalpy was -11.3 kcal/mol. For the same sequence, the Tm in data set [2] turned out to be 27.2 °C.

Take CGCCCGGAAACGGTCGCG ((((((....)))..))): the folding enthalpy in data set [1] is -21.2 kcal/mol. Also, the Tm in data set [2] was 50.1 °C.

Consider GCCGCGCGAAAGCCCTGC ((.(.((....)).).)), for which the folding enthalpy in data set [1] is -12.1 kcal/mol. For the same sequence, the Tm in data set [2] amounted to 28.6 °C.

Turning to GACCCCGGAAACGGGATC ((.((((....)))).)), the folding enthalpy in data set [1] is -16.3 kcal/mol. In addition, the Tm in data set [2] worked out at 45.8 °C.

On to GTTCCGGGAAACTGGAGC (.(((.(....).))).), for which the folding enthalpy in data set [1] was -21.2 kcal/mol. The Tm in data set [2] came to 36.1 °C.

As to GTAGATACGAAAGTATAC (((..(((....)))))), the folding enthalpy in data set [1] is -11.6 kcal/mol. Also, the Tm in data set [2] stood at 25.4 °C.

Take GCGTATCCACGC ((((....)))): in data set [1], the folding enthalpy is -26.4 kcal/mol. In addition, the Tm in data set [2] was 51.7 °C.

On to GGACCGGGAAACCGACCC ((..(((....)))..)), for which the folding enthalpy in data set [1] was -18 kcal/mol. The Tm in data set [2] came out at 31.1 °C.

With GCTTTGGGAAACTAAAGC (((((.(....).))))), the folding enthalpy in data set [1] is -27.4 kcal/mol. Further, in data set [2], the Tm was 44.3 °C.

Take GTTGCCGAAAGGCCAAAC ((((((....)))..))): in data set [1], the folding enthalpy was -10.3 kcal/mol. The Tm in data set [2] came to 26.9 °C.

Take GCGCCCTCGAAAGAGCGC (((..(((....)))))): the folding enthalpy in data set [1] is -32 kcal/mol. In addition, in data set [2], the Tm worked out at 54.3 °C.
